Assay results: ChEMBL document CHEMBL3600374, “Dual inhibitors of the dengue and West Nile virus NS2B-NS3 proteases: Synthesis, biological evaluation and docking studies of novel peptide-hybrids” (Bioorg Med Chem, 2015)
Active and inactive are the calls of the source. The calls are words filed in the database; no cut-off is given here.

Test system: dengue virus type 2
Experiment: Inhibition of DENV serotype 2 NS2B-NS3 protease expressed in Escherichia coli BL21 lambda (DE3) cells using Abz-Nle-Lys-Arg-Arg-Ser-3-(NO2)Tyr as substrate at 50 uM preincubated for 15 mins followed by substrate addition measured for 15 mins by FRET assay relative to control

Structure (SMILES)	inhibition
N=C(N)NCCC[C@H](NC(=O)c1ccc(/C=C2\SC(=O)N(CC3CCC3)C2=O)cc1)C(=O)N[C@@H](CCCCN)C(=O)N[C@H](C(N)=O)c1ccccc1	99.7%
N=C(N)NCCC[C@H](NC(=O)c1ccc(/C=C2\SC(=O)N(CC3CCCCC3)C2=O)cc1)C(=O)N[C@@H](CCCCN)C(=O)N[C@H](C(N)=O)c1ccccc1	99.3%
C#CCCCN1C(=O)S/C(=C\c2ccc(C(=O)N[C@@H](CCCNC(=N)N)C(=O)N[C@@H](CCCCN)C(=O)N[C@H](C(N)=O)c3ccccc3)cc2)C1=O	103%
CC(C)CN1C(=O)S/C(=C\c2ccc(C(=O)N[C@@H](CCCNC(=N)N)C(=O)N[C@@H](CCCCN)C(=O)N[C@H](C(N)=O)c3ccccc3)cc2)C1=O	99.6%
N=C(N)NCCC[C@H](NC(=O)c1ccc(/C=C2\SC(=O)N(C3CCC3)C2=O)cc1)C(=O)N[C@@H](CCCCN)C(=O)N[C@H](C(N)=O)c1ccccc1	100%
C#CCN1C(=O)S/C(=C\c2ccc(C(=O)N[C@@H](CCCNC(=N)N)C(=O)N[C@@H](CCCCN)C(=O)N[C@H](C(N)=O)c3ccccc3)cc2)C1=O	99.2%
O=C(O)c1ccc(/C=C2\SC(=O)N(CC3CCCC3)C2=O)cc1	15.9%

Test system: not listed separately
Experiment: Inhibition of DENV serotype 2 NS2B-NS3 protease expressed in Escherichia coli BL21 lambda (DE3) cells using Abz-Nle-Lys-Arg-Arg-Ser-3-(NO2)Tyr as substrate preincubated for 15 mins followed by substrate addition measured for 15 mins by FRET assay
Set-up: species or system dengue virus type 2
Method in brief: (§1)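 IC50 by FRET assay at substrate 50 μM; DENV protease at 100 nM, WNV protease at 150 nM. Measured in triplicate.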

Structure (SMILES)	IC50
N=C(N)NCCC[C@H](NC(=O)c1ccc(/C=C2\SC(=O)N(CC3CCC3)C2=O)cc1)C(=O)N[C@@H](CCCCN)C(=O)N[C@H](C(N)=O)c1ccccc1	780 nM
N=C(N)NCCC[C@H](NC(=O)c1ccc(/C=C2\SC(=O)N(CC3CCCCC3)C2=O)cc1)C(=O)N[C@@H](CCCCN)C(=O)N[C@H](C(N)=O)c1ccccc1	1050 nM
C#CCCCN1C(=O)S/C(=C\c2ccc(C(=O)N[C@@H](CCCNC(=N)N)C(=O)N[C@@H](CCCCN)C(=O)N[C@H](C(N)=O)c3ccccc3)cc2)C1=O	850 nM
CC(C)CN1C(=O)S/C(=C\c2ccc(C(=O)N[C@@H](CCCNC(=N)N)C(=O)N[C@@H](CCCCN)C(=O)N[C@H](C(N)=O)c3ccccc3)cc2)C1=O	1010 nM
N=C(N)NCCC[C@H](NC(=O)c1ccc(/C=C2\SC(=O)N(C3CCC3)C2=O)cc1)C(=O)N[C@@H](CCCCN)C(=O)N[C@H](C(N)=O)c1ccccc1	620 nM
C#CCN1C(=O)S/C(=C\c2ccc(C(=O)N[C@@H](CCCNC(=N)N)C(=O)N[C@@H](CCCCN)C(=O)N[C@H](C(N)=O)c3ccccc3)cc2)C1=O	990 nM

Target: Genome polyprotein (West Nile virus) (UniProt P06935)
Sequence (P06935 whole entry): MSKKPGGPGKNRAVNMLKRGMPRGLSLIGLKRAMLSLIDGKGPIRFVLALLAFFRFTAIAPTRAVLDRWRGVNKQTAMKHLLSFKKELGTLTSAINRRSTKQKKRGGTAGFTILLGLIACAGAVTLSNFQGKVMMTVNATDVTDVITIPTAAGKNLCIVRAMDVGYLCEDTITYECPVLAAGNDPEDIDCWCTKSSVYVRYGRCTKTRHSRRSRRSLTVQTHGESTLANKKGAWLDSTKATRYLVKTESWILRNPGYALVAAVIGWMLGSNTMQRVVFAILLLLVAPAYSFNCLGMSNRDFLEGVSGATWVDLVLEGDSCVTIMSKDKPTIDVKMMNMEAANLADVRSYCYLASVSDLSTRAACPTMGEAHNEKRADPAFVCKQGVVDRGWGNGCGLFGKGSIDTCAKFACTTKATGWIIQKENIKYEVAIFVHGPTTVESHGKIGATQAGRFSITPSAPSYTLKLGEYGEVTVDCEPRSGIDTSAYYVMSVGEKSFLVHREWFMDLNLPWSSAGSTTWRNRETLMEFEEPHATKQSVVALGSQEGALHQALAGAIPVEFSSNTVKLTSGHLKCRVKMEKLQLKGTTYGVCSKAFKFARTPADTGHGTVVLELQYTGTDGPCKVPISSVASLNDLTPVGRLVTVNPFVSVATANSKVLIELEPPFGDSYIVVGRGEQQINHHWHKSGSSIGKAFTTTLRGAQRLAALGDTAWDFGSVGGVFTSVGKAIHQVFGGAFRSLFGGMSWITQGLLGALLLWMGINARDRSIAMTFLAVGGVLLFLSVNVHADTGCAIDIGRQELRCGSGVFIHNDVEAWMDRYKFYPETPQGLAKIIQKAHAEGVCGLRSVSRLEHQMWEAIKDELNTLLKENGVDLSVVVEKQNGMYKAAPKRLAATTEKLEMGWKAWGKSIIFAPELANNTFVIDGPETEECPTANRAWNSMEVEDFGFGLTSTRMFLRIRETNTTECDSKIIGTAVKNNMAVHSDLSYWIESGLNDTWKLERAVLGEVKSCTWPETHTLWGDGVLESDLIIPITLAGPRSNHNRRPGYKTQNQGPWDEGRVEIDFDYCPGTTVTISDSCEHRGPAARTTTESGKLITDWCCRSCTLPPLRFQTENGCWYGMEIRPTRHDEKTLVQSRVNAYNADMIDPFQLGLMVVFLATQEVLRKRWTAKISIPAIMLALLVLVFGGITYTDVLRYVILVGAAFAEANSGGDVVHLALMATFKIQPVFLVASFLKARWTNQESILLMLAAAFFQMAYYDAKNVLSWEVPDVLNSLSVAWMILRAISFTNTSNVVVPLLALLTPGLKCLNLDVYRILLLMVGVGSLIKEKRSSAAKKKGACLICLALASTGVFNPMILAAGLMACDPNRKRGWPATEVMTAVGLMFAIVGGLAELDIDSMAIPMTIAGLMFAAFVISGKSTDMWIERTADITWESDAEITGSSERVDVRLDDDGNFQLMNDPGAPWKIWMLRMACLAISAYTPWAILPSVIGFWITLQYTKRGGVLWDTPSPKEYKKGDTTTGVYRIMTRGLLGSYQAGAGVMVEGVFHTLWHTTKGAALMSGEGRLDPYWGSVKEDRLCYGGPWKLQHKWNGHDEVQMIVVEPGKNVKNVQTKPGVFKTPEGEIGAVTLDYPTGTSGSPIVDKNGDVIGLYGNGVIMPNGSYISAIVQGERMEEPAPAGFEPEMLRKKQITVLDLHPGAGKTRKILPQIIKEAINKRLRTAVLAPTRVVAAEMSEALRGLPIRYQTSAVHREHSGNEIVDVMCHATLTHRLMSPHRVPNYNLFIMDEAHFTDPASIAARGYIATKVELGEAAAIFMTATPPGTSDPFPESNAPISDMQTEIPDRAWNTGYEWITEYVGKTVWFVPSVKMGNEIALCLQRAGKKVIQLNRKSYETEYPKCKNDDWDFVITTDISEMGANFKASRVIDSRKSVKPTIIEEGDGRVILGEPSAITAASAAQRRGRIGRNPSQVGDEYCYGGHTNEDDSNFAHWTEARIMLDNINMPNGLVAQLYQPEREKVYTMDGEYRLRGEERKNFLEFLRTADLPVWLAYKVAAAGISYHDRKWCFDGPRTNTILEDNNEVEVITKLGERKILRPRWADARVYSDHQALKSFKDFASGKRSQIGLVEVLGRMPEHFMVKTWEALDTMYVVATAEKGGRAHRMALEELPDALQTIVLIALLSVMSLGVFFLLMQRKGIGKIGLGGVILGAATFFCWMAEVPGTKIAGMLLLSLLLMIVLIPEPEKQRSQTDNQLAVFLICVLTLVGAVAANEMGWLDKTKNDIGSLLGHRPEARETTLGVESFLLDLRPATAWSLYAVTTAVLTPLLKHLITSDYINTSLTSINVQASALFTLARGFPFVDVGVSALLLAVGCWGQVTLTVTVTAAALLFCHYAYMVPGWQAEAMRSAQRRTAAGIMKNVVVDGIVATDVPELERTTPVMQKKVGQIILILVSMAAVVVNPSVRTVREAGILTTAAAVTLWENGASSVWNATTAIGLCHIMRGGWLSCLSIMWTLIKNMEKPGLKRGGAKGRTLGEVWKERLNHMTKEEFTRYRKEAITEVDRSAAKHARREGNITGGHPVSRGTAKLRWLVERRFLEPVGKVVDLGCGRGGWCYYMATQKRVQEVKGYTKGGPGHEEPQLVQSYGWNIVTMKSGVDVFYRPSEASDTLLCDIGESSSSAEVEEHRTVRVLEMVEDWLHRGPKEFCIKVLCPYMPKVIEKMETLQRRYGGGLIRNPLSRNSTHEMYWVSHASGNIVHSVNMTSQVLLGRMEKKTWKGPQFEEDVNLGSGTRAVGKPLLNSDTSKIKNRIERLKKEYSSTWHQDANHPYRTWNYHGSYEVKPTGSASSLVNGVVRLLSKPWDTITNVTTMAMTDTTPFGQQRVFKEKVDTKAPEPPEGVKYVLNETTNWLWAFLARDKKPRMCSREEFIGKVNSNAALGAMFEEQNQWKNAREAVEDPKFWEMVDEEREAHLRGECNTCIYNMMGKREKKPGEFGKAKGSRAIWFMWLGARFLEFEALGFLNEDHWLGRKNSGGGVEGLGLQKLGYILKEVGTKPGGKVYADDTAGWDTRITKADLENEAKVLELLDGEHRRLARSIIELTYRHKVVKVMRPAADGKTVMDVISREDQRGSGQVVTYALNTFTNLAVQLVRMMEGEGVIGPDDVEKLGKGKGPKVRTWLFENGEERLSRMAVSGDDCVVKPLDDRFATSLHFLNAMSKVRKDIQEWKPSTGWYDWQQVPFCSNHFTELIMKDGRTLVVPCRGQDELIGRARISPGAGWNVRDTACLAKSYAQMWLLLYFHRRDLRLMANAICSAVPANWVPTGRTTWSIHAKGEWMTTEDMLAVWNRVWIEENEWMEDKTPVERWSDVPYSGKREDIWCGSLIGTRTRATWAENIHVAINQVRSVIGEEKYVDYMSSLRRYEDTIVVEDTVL
Experiment: Inhibition of WNV NS2B-NS3 protease expressed in Escherichia coli BL21 lambda (DE3) cells using Abz-Gly-Leu-Lys-Arg-Gly-Gly-3-(NO2)Tyr as substrate at 50 uM preincubated for 15 mins followed by substrate addition measured for 15 mins by FRET assay relative to control

Structure (SMILES)	inhibition
N=C(N)NCCC[C@H](NC(=O)c1ccc(/C=C2\SC(=O)N(CC3CCC3)C2=O)cc1)C(=O)N[C@@H](CCCCN)C(=O)N[C@H](C(N)=O)c1ccccc1	95.9%
N=C(N)NCCC[C@H](NC(=O)c1ccc(/C=C2\SC(=O)N(CC3CCCCC3)C2=O)cc1)C(=O)N[C@@H](CCCCN)C(=O)N[C@H](C(N)=O)c1ccccc1	99.6%
C#CCCCN1C(=O)S/C(=C\c2ccc(C(=O)N[C@@H](CCCNC(=N)N)C(=O)N[C@@H](CCCCN)C(=O)N[C@H](C(N)=O)c3ccccc3)cc2)C1=O	105%
CC(C)CN1C(=O)S/C(=C\c2ccc(C(=O)N[C@@H](CCCNC(=N)N)C(=O)N[C@@H](CCCCN)C(=O)N[C@H](C(N)=O)c3ccccc3)cc2)C1=O	90.7%
N=C(N)NCCC[C@H](NC(=O)c1ccc(/C=C2\SC(=O)N(C3CCC3)C2=O)cc1)C(=O)N[C@@H](CCCCN)C(=O)N[C@H](C(N)=O)c1ccccc1	95.3%
C#CCN1C(=O)S/C(=C\c2ccc(C(=O)N[C@@H](CCCNC(=N)N)C(=O)N[C@@H](CCCCN)C(=O)N[C@H](C(N)=O)c3ccccc3)cc2)C1=O	93.1%
O=C(O)c1ccc(/C=C2\SC(=O)N(CC3CCCC3)C2=O)cc1	32.4%

Target: T1, Genome polyprotein (West Nile virus, UniProt P06935)
T1 sequence (P06935 1371-1501 limits assumed): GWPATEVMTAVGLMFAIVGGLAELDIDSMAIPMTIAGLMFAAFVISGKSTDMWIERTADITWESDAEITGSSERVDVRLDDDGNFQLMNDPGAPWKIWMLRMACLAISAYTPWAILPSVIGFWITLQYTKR
T1 sequence (P06935 1502-2120 limits assumed): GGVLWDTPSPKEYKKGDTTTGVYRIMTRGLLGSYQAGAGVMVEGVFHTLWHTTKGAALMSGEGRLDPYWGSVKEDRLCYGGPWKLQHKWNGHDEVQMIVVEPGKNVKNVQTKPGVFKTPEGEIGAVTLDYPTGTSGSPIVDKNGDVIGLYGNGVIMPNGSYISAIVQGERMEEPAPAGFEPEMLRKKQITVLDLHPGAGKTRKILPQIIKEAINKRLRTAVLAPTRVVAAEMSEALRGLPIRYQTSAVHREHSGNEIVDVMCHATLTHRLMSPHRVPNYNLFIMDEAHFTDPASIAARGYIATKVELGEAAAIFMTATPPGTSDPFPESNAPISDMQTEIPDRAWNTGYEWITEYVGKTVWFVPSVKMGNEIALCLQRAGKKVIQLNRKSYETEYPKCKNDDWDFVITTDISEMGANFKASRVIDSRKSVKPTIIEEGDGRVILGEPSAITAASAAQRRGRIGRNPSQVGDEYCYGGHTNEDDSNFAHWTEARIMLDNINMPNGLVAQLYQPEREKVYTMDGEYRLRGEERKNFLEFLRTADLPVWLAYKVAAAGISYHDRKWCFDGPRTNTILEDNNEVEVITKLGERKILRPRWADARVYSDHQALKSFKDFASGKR
Experiment: Inhibition of WNV NS2B-NS3 protease expressed in Escherichia coli BL21 lambda (DE3) cells using Abz-Gly-Leu-Lys-Arg-Gly-Gly-3-(NO2)Tyr as substrate preincubated for 15 mins followed by substrate addition measured for 15 mins by FRET assay
Method in brief: as §1

Structure (SMILES)	IC50
N=C(N)NCCC[C@H](NC(=O)c1ccc(/C=C2\SC(=O)N(CC3CCC3)C2=O)cc1)C(=O)N[C@@H](CCCCN)C(=O)N[C@H](C(N)=O)c1ccccc1	1390 nM
N=C(N)NCCC[C@H](NC(=O)c1ccc(/C=C2\SC(=O)N(CC3CCCCC3)C2=O)cc1)C(=O)N[C@@H](CCCCN)C(=O)N[C@H](C(N)=O)c1ccccc1	750 nM
C#CCCCN1C(=O)S/C(=C\c2ccc(C(=O)N[C@@H](CCCNC(=N)N)C(=O)N[C@@H](CCCCN)C(=O)N[C@H](C(N)=O)c3ccccc3)cc2)C1=O	2750 nM
CC(C)CN1C(=O)S/C(=C\c2ccc(C(=O)N[C@@H](CCCNC(=N)N)C(=O)N[C@@H](CCCCN)C(=O)N[C@H](C(N)=O)c3ccccc3)cc2)C1=O	6240 nM
N=C(N)NCCC[C@H](NC(=O)c1ccc(/C=C2\SC(=O)N(C3CCC3)C2=O)cc1)C(=O)N[C@@H](CCCCN)C(=O)N[C@H](C(N)=O)c1ccccc1	1690 nM
C#CCN1C(=O)S/C(=C\c2ccc(C(=O)N[C@@H](CCCNC(=N)N)C(=O)N[C@@H](CCCCN)C(=O)N[C@H](C(N)=O)c3ccccc3)cc2)C1=O	2360 nM

Target: Prothrombin (Homo sapiens) (UniProt P00734)
Experiment: Inhibition of thrombin (unknown origin) using Boc-Val-Pro-Arg-AMC as substrate at 25 uM preincubated for 15 mins followed by substrate addition measured for 10 mins by FRET assay relative to control

Structure (SMILES)	inhibition
N=C(N)NCCC[C@H](NC(=O)c1ccc(/C=C2\SC(=O)N(CC3CCC3)C2=O)cc1)C(=O)N[C@@H](CCCCN)C(=O)N[C@H](C(N)=O)c1ccccc1	8%
N=C(N)NCCC[C@H](NC(=O)c1ccc(/C=C2\SC(=O)N(CC3CCCCC3)C2=O)cc1)C(=O)N[C@@H](CCCCN)C(=O)N[C@H](C(N)=O)c1ccccc1	6.9%
C#CCCCN1C(=O)S/C(=C\c2ccc(C(=O)N[C@@H](CCCNC(=N)N)C(=O)N[C@@H](CCCCN)C(=O)N[C@H](C(N)=O)c3ccccc3)cc2)C1=O	10.4%
CC(C)CN1C(=O)S/C(=C\c2ccc(C(=O)N[C@@H](CCCNC(=N)N)C(=O)N[C@@H](CCCCN)C(=O)N[C@H](C(N)=O)c3ccccc3)cc2)C1=O	inactive
N=C(N)NCCC[C@H](NC(=O)c1ccc(/C=C2\SC(=O)N(C3CCC3)C2=O)cc1)C(=O)N[C@@H](CCCCN)C(=O)N[C@H](C(N)=O)c1ccccc1	4.7%
C#CCN1C(=O)S/C(=C\c2ccc(C(=O)N[C@@H](CCCNC(=N)N)C(=O)N[C@@H](CCCCN)C(=O)N[C@H](C(N)=O)c3ccccc3)cc2)C1=O	10.9%

Target: T1, Genome polyprotein
Experiment: Competitive inhibition of WNV NS2B-NS3 protease expressed in Escherichia coli BL21 lambda (DE3) cells using Abz-Gly-Leu-Lys-Arg-Gly-Gly-3-(NO2)Tyr as substrate preincubated for 15 mins followed by substrate addition measured for 15 mins by Cheng-Prusoff plot analysis
Method in brief: (§2)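 WNV protease, FRET read-out. Substrate at 50, 100, 150, 200 μM; inhibitor at 0, 0.5, 1, 2, 3, 4, 5, 6 μM; triplicates repeated three times, 12 outliers of 288 values excluded. Ki taken from the Cheng-Prusoff plot (Y-intercept of IC50 vs substrate) or the Dixon plot (mean of line intersections).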

Structure (SMILES)	Ki
N=C(N)NCCC[C@H](NC(=O)c1ccc(/C=C2\SC(=O)N(CC3CCCCC3)C2=O)cc1)C(=O)N[C@@H](CCCCN)C(=O)N[C@H](C(N)=O)c1ccccc1	1300 nM

Target: T1, Genome polyprotein
Experiment: Inhibition of WNV NS2B-NS3 protease expressed in Escherichia coli BL21 lambda (DE3) cells using Abz-Gly-Leu-Lys-Arg-Gly-Gly-3-(NO2)Tyr as substrate preincubated for 15 mins followed by substrate addition measured for 15 mins by Dixon plot analysis
Method in brief: as §2

Structure (SMILES)	Ki
N=C(N)NCCC[C@H](NC(=O)c1ccc(/C=C2\SC(=O)N(CC3CCCCC3)C2=O)cc1)C(=O)N[C@@H](CCCCN)C(=O)N[C@H](C(N)=O)c1ccccc1	820 nM

Target: Genome polyprotein (West Nile virus) (UniProt P06935)
Experiment: Competitive inhibition of WNV NS2B-NS3 protease expressed in Escherichia coli BL21 lambda (DE3) cells using Abz-Gly-Leu-Lys-Arg-Gly-Gly-3-(NO2)Tyr as substrate at 0.5 to 6 uM preincubated for 15 mins followed by substrate addition measured for 15 mins by Cheng-Prusoff plot analysis
Method in brief: as §2

Structure (SMILES)	inhibition
N=C(N)NCCC[C@H](NC(=O)c1ccc(/C=C2\SC(=O)N(CC3CCCCC3)C2=O)cc1)C(=O)N[C@@H](CCCCN)C(=O)N[C@H](C(N)=O)c1ccccc1	Active

Test system: dengue virus type 2
Experiment: Inhibition of DENV serotype 2 NS2B-NS3 protease expressed in Escherichia coli BL21 lambda (DE3) cells by HPLC-based assay

Structure (SMILES)	inhibition
O=C(O)c1ccc(/C=C2\SC(=O)N(CC3CCCC3)C2=O)cc1	inactive
